Data set [1] relates to Mycobacterium tuberculosis. The data set can be described thus: Bactericidal activity against Mycobacterium bovis BCG ATCC 35734 assessed as increase in propidium iodide uptake at 1.6 uM after 1 to 5 days by flow cytometry. The data set is classed as functional, organism-based. Particulars: BCG str. ATCC 35743. In general terms: A flow cytometer gives signals particle by particle.

For data set [2], the system named is Mycobacterium tuberculosis. Put plainly: Bactericidal activity against Mycobacterium bovis BCG ATCC 35734 assessed as reduction in colony forming units at 1.6 uM after 1 to 5 days by time kill assay. It counts as functional, organism-based. As to conditions: BCG str. ATCC 35743.
Data set [3] relates to Mycobacterium tuberculosis. Put plainly: Bactericidal activity against Mycobacterium bovis BCG ATCC 35734 assessed as reduction in membrane potential by measuring red to green fluorescent ratio at 100 uM measured at 3 hrs by DiOC2-dye based fluorescence assay. The data set is classed as functional, organism-based. As to conditions: BCG str. ATCC 35743.
For data set [4], the system named is Mycobacterium tuberculosis. The data set can be described thus: Bactericidal activity against Mycobacterium bovis BCG ATCC 35734 assessed as suppression of reductive capacity by measuring decrease in formazan formation at 100 uM after 0.5 to 1 hr by MTT reduction assay. The data set is classed as functional. Details: scale not given: the % may be the effect or the level left. In a few lines: (§1)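 BCG cultures exposed to 0.2–100 μM for 30 min and 1 h, then MTT added; formazan production read at 595 nm against drug-free basal absorbance; CCCP 100 μM reference; representative of two independent experiments.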

The test system of data set [5] is Mycobacterium tuberculosis. Put plainly: Bactericidal activity against Mycobacterium bovis BCG ATCC 35734 assessed as increase in propidium iodide uptake at 4 uM after 1 to 5 days by flow cytometry. The data set is classed as functional, organism-based. Particulars: BCG str. ATCC 35743.
Data set [6] has as its system Mycobacterium tuberculosis. Put plainly: Bactericidal activity against Mycobacterium bovis BCG ATCC 35734 assessed as reduction in colony forming units at 4 uM after 1 to 5 days by time kill assay. The data set is classed as functional, organism-based. Particulars: BCG str. ATCC 35743.
Data set [7] relates to Mycobacterium tuberculosis. The data set can be described thus: Bactericidal activity against Mycobacterium bovis BCG ATCC 35734 assessed as reduction in membrane potential by measuring red to green fluorescent ratio at 12 uM measured after 1 to 5 days by DiOC2-dye based fluorescence assay. It counts as functional, organism-based. Particulars: BCG str. ATCC 35743. A digest of the protocol: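 Membrane potential in treated BCG cultures tracked as DiOC2 red/green fluorescence ratio over extended exposure of 1, 3 and 5 days.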

Data set [8] has as its system Vero C1008. The data set can be described thus: Cytotoxicity against African green monkey Vero E6 cells assessed as reduction in cell viability after 48 hrs by cell titre 96 aqueous one solution-based assay. Particulars: Chlorocebus sabaeus, Vero C1008, 48 h. In a few lines:
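Vero cell viability was compared with untreated control cells. IC50 was taken as the concentration giving 50% loss of viability, averaged over two or more separate determinations.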

Data set [9] can be described thus: Hemolytic activity against human RBC after 1 hr. It counts as ADME, cell-based, Erythrocyte. Particulars: human red blood cells (erythrocytes). A digest of the protocol:
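Human red blood cells were exposed to compound, and lysis was scaled against Triton X-100 (2% v/v), taken as 100% hemolysis. HC50 was the concentration lysing 50% of cells, averaged over two or more separate determinations.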

In data set [10] the test system is Mycobacterium tuberculosis. Put plainly: Bactericidal activity against Mycobacterium bovis BCG ATCC 35734 assessed as reduction in oxygen consumption at 5 times MIC90 after 1 hr by methylene blue-based assay. The data set is classed as functional, organism-based. Particulars: BCG str. ATCC 35743.
Data set [11] concerns Mycobacterium tuberculosis. The data set can be described thus: Bactericidal activity against Mycobacterium bovis BCG ATCC 35734 assessed as cell elongation at 12 uM after 1 to 5 days by acid-fast staining-based light microscopy. The data set is classed as functional, organism-based. As to conditions: BCG str. ATCC 35743.
Data set [12] concerns Mycobacterium tuberculosis. The data set can be described thus: Bactericidal activity against Mycobacterium bovis BCG ATCC 35734 assessed as reduction in membrane potential by measuring red to green fluorescent ratio at 12 uM measured at 20 mins to 3 hrs by DiOC2-dye based fluorescence assay. The data set is classed as functional, organism-based. Particulars: BCG str. ATCC 35743.

Data set [13] relates to Mycobacterium tuberculosis. The data set can be described thus: Antibacterial activity against Mycobacterium bovis BCG ATCC 35734 after 5 days by broth dilution method. It counts as functional. As to conditions: BCG str. ATCC 35743, 120 h. In a few lines: (§2)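 Broth dilution; growth read by turbidity; MIC50 and MIC90 are the concentrations reducing growth by 50% and 90% relative to untreated controls; average of two or more separate determinations.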
(In general: In broth dilution the organism is exposed to a series of concentrations in liquid medium.)

The test system of data set [14] is Mycobacterium tuberculosis. Put plainly: Bactericidal activity against Mycobacterium bovis BCG ATCC 35734 assessed as increase in propidium iodide uptake at 6 uM after 1 to 5 days by flow cytometry. It counts as functional, organism-based. As to conditions: BCG str. ATCC 35743.
Data set [15] deals with Mycobacterium tuberculosis. Put plainly: Bactericidal activity against Mycobacterium bovis BCG ATCC 35734 assessed as reduction in colony forming units at 6 uM after 1 to 5 days by time kill assay. The data set is classed as functional, organism-based. As to conditions: BCG str. ATCC 35743.
In data set [16] the test system is Mycobacterium tuberculosis. Put plainly: Bactericidal activity against Mycobacterium bovis BCG ATCC 35734 assessed as reduction in oxygen consumption at 10 times MIC90 after 1 hr by methylene blue-based assay. It counts as functional, organism-based. Particulars: BCG str. ATCC 35743.
Data set [17] concerns Mycobacterium tuberculosis. The data set can be described thus: Bactericidal activity against Mycobacterium bovis BCG ATCC 35734 assessed as suppression of reductive capacity by measuring decrease in formazan formation after 0.5 to 1 hr by MTT reduction assay. It counts as functional, organism-based. Particulars: BCG str. ATCC 35743. A digest of the protocol:
as §1

Data set [18] concerns Mycobacterium tuberculosis. The data set can be described thus: Antibacterial activity against Mycobacterium tuberculosis H37Rv ATCC 27294 after 7 days by broth dilution method. The data set is classed as functional. As to conditions: H37Rv ATCC 27294, 168 h. In a few lines: as §2
Data set [19] deals with Mycobacterium tuberculosis. Put plainly: Bactericidal activity against Mycobacterium bovis BCG ATCC 35734 assessed as reduction in colony forming units after 5 days. The data set is classed as functional, BCG str. ATCC 35743.
For data set [20], the system named is Mycobacterium tuberculosis. The data set can be described thus: Bactericidal activity against Mycobacterium bovis BCG ATCC 35734 assessed as reduction in oxygen consumption at 15 times MIC90 after 1 hr by methylene blue-based assay. It counts as functional, organism-based. As to conditions: BCG str. ATCC 35743.
The test system of data set [21] is Mycobacterium tuberculosis. Put plainly: Bactericidal activity Mycobacterium bovis BCG ATCC 35734 assesses as cell death at 15 times MIC90 after 1 hr in presence of methylene blue. Particulars: BCG str. ATCC 35743. It counts as functional, organism-based.
Data set [22] concerns Lipid bilayer. Put plainly: Binding affinity to DMPG vesicles assessed as increase in melting transition temperature by differential scanning calorimetric analysis. A digest of the protocol: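 Compound-loaded vesicles of negatively charged dimyristoylphosphatidylglycerol, used as a bacterial membrane surrogate, were scanned by differential scanning calorimetry. The gel-to-liquid melting endotherm was read for melting temperature (Tm) and calorimetric enthalpy (ΔH).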
(In DSC, transitions show as peaks or steps in heat flow.)

Data on four compounds can be found in ChEMBL document CHEMBL4130564, “Indolylalkyltriphenylphosphonium Analogues Are Membrane-Depolarizing Mycobactericidal Agents” (ACS Med Chem Lett, 2017).

pIC50: −log10 of the molar value. Calls of active or inactive are those of the source. No cut-off for these calls is given here. Bounds are passed on as bounds.

Take `NNC(=O)c1ccncc1`: the outcome in [1] was inactive. Moreover, in [2], the result was Active.

As for `N#CC(C#N)=NNc1cccc(Cl)c1` [CARBONYL CYANIDE M-CHLOROPHENYLHYDRAZONE], in data set [3], the outcome was Active. Besides, the Activity in [4] came out at 50%.

Turning to `CCCCCCCCn1cc(CN2CCC3(CCc4ccccc43)CC2)c2ccc(OC)cc21`, the outcome in data set [5] and in data set [6] was Active.

Broadly, the pIC50 is the negative decadic logarithm of the IC50, by convention in mol/L. The term HC50 denotes the concentration that lyses half of the red blood cells. The term MIC50 denotes the lowest concentration that inhibits either 50% of growth or 50% of the strains tested, depending on the study. For orientation: MIC90 means the lowest concentration that inhibits either 90% of growth or 90% of the strains tested, depending on the study. As usually defined, the ΔTm is the shift of the melting midpoint relative to a reference. Regarding `COc1cccc2ccn(CCCCC[P+](c3ccccc3)(c3ccccc3)c3ccccc3)c12.[I-]`, the outcome in data set [7], in data set [11], in data set [12], in [14], in data set [15] and in data set [16] was Active. Also, in data set [20], the outcome was Active. Moreover, the pIC50 in [8] is 4.74. Moreover, the HC50 at 1 h in data set [9] was > 300 µM. In addition, the outcome in data set [10] was inactive. Further, the MIC50 in data set [13] and in data set [18] was 2 µM throughout. Besides, the MIC90 in [13] amounted to 3 µM; in [18] it was 6 µM. Moreover, the Activity entry in [17] is “Dose-dependent effect”; in data set [21], “Toxic”. For the same compound, the MBC99 in data set [19] came to 3 µM. Moreover, the MBC in data set [19] (Mycobacterium tuberculosis, BCG ATCC 35734, 120 h, read-out: MBC99.9) turned out to be 6 µM. In data set [22], the ΔTm is 1 °C.
